{"data": "Measured values gathered from unrelated publications", "CHRM2": "Muscarinic acetylcholine receptor M2 (CHRM2, Homo sapiens, UniProt P08172)", "PTGES": "Prostaglandin E synthase (PTGES, Homo sapiens, UniProt O14684)", "note": "Lines come from different studies, so protocols differ."}
{"Structure (SMILES)": "CCCCCCCNCCCc1ccc([N+](=O)[O-])cc1", "target": "CHRM2", "assay": "ligand displacement, radioligand", "measurement": "Ki", "value": "3.2 µM"}
{"Structure (SMILES)": "CCCCCc1cc(O)c2c(c1)OC(C)(C)[C@@H]1CCC(C)=C[C@@H]21", "target": "PTGES", "assay": "enzyme activity, inhibitor", "measurement": "IC50", "value": "> 10 µM"}
{"Structure (SMILES)": "CC(C)[N+](C)(CCC(C(N)=O)(c1ccccc1)c1ccccc1)C(C)C", "target": "CHRM2", "assay": "ligand displacement, radioligand", "measurement": "IC50", "value": "0.007 µM"}
{"Structure (SMILES)": "CC(C)C[C@H](NC(=O)[C@H](Cc1ccccc1)NC(=O)[C@H](Cc1ccc(O)cc1)NC(=O)CNC(=O)[C@H](CCCCN)NC(=O)[C@H](CO)NC(=O)[C@H](CCC(N)=O)NC(=O)CNC(=O)[C@@H](NC(=O)[C@H](CO)NC(=O)[C@@H]1CCCN1C(=O)[C@H](CO)NC(=O)[C@H](CCC(N)=O)NC(=O)[C@H](Cc1ccc(O)cc1)NC(=O)[C@H](CCC(=O)O)NC(=O)[C@H](C)NC(=O)[C@H](CCCCN)NC(=O)[C@@H](N)Cc1ccccc1)C(C)C)C(=O)N[C@@H](Cc1ccccc1)C(=O)N[C@@H](CCCNC(=N)N)C(=O)N1CCC[C@H]1C(=O)N[C@@H](CCCNC(=N)N)C(=O)N[C@@H](CC(N)=O)C(N)=O", "target": "Neuromedin-U receptor 1 (Mus musculus, UniProt O55040)", "assay": "β-arrestin recruitment, agonist", "measurement": "EC50", "value": "0.000501 µM"}
{"Structure (SMILES)": "CC(C)(C)[C@H](NC(=O)C(F)(F)F)C(=O)N1C[C@H]2[C@@H]([C@H]1C(=O)N[C@H](C#N)C[C@@H]1CCNC1=O)C2(C)C", "target": "Organic anion transporter 3 (SLC22A8, Homo sapiens, UniProt Q8TCC7)", "assay": "transporter uptake, inhibitor", "measurement": "Ki", "value": "521 µM"}
{"Structure (SMILES)": "CCCCCCCCCCCCNCCCc1ccc([N+](=O)[O-])cc1", "target": "CHRM2", "assay": "ligand displacement, radioligand", "measurement": "Ki", "value": "5.6 µM"}
{"Structure (SMILES)": "CCCCCc1cc(O)c2c(c1)OC(C)(C)c1ccc(C)cc1-2", "target": "PTGES", "assay": "enzyme activity, inhibitor", "measurement": "IC50", "value": "> 10 µM"}
{"Structure (SMILES)": "CC(C)C[C@H](NC(=O)CNC(=O)[C@H](C)NC(=O)c1ccc(S[C@@H]2O[C@H](CO)[C@H](O)[C@H](O)[C@H]2O)cc1)C(=O)N[C@@H](C)C(=O)N[C@H]1CCN(c2cc3c(cc2F)c(=O)c(C(=O)O)cn3C2CC2)C1", "target": "PA-I galactophilic lectin (lecA, Pseudomonas aeruginosa, UniProt Q05097)", "assay": "ligand displacement, FP", "measurement": "Ki", "value": "12 µM"}
